Results as given in ChEMBL document CHEMBL4145471, “New 1,5 and 2,5-disubstituted tetrazoles-dependent activity towards surface barrier of Candida albicans” (Eur J Med Chem, 2018).

What was measured:
Candida albicans [1] = assay: Antifungal activity against Candida albicans ATCC 90028 at 0.5 ug/ml after 18 hrs relative to control; type: functional
Procedure, shortened: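 Planktonic broth microdilution per M27-A3 in MOPS-buffered RPMI 1640 (pH 7.0), final inoculum 1.8×10^3 cells/mL, compounds 0.0313–16 µg/mL from 1600 µg/mL stocks in ethanol or DMSO. Incubated at 35°C without agitation; OD405 read at 18 and 48 h. % inhibition was derived from test, sterility (no inoculum) and solvent growth-control wells. Amphotericin B at 0.5 µg/mL served as the 100% control.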

Candida albicans [2] = assay: Antifungal activity against Candida albicans ATCC 90028 at 0.0313 ug/ml after 48 hrs relative to control; type: functional
Candida albicans [3] = assay: Fungicidal activity against Candida albicans ATCC 90028 at 16 ug/ml after 48 hrs by M27-A3 microdilution method; type: functional
Procedure, shortened: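 After 48 h at 35°C in M27-A3 microdilution plates (compound at 16 µg/mL), 50 µL aliquots from treated and solvent-control wells were diluted 10^4 in PBS and plated on drug-free Sabouraud dextrose agar, then incubated 48 h at 35°C. Reduction R = lg CFU/mL control − lg CFU/mL treated; R ≥ 3 defined as fungicidal.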

Candida albicans [4] = assay: Synergistic antifungal activity against Candida albicans ATCC 90028 at 80 ug/ml after 48 hrs in presence of 1.25 ug/ml fluconazol by checkerboard assay relative to control; type: functional
Procedure, shortened: (§1)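 Checkerboard in C. albicans ATCC 90028, inoculum prepared per CLSI M27-A3 in RPMI. Fluconazole serially diluted 80-1.25 µg/mL across the plate against the partner compound at 80-1.25 µg/mL final. Incubated 48 h at 35°C. Metabolic activity read by XTT reduction at 475 nm (660 nm reference), given as % of the untreated growth control.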

Candida albicans [5] = assay: Synergistic antifungal activity against Candida albicans ATCC 90028 at 40 ug/ml after 48 hrs in presence of 40 ug/ml fluconazol by checkerboard assay relative to control; type: functional; details: ATCC 90028, 48 h, read-out: GI; procedure, shortened: as §1
Candida albicans [6] = assay: Synergistic antifungal activity against Candida albicans ATCC 90028 at 20 ug/ml after 48 hrs in presence of 10 ug/ml fluconazol by checkerboard assay relative to control; type: functional; procedure, shortened: as §1
Candida albicans [7] = assay: Synergistic antifungal activity against Candida albicans ATCC 90028 at 10 ug/ml after 48 hrs in presence of 40 ug/ml fluconazol by checkerboard assay relative to control; type: functional
Procedure, shortened: (§2)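 Checkerboard per M27-A3 against ATCC 90028: fluconazole at 80–1.25 µg/mL horizontally and partner compound at 80–1.25 µg/mL vertically, 100 µL yeast inoculum per well, 35°C for 48 h. After 48 h, metabolic activity was measured by XTT reduction at 475 nm (660 nm reference) relative to untreated growth control. FIC index is the sum of the FICs; <1 was defined as synergism and >1 as antagonism.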

Candida albicans [8] = assay: Synergistic antifungal activity against Candida albicans ATCC 90028 at 10 ug/ml after 48 hrs in presence of 10 ug/ml fluconazol by checkerboard assay relative to control; type: functional; details: ATCC 90028, 48 h, read-out: GI; procedure, shortened: as §2
Candida albicans [9] = assay: Synergistic antifungal activity against Candida albicans ATCC 90028 at 2.5 ug/ml after 48 hrs in presence of 80 ug/ml fluconazol by checkerboard assay relative to control; type: functional
Procedure, shortened: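 Checkerboard microdilution (M27-A3) on C. albicans ATCC 90028 in RPMI 1640: fluconazole (80-1.25 µg/mL) crossed with tetrazole (80-1.25 µg/mL final), incubated at 35°C for 48 h. Growth by OD405 at 18 and 48 h, endpoint taken as 100% inhibition. FIC index = sum of the two agents' FICs; <1 synergism, >1 antagonism.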

Candida albicans [10] = assay: Synergistic antifungal activity against Candida albicans ATCC 90028 at 1.25 ug/ml after 48 hrs in presence of 80 ug/ml fluconazol by checkerboard assay relative to control; type: functional; procedure, shortened: as §2
Candida albicans [11] = assay: Synergistic antifungal activity against Candida albicans ATCC 90028 at 1.25 ug/ml after 48 hrs in presence of 5 ug/ml fluconazol by checkerboard assay relative to control; type: functional; procedure, shortened: as §2
Candida albicans [12] = assay: Antifungal activity against Candida albicans ATCC 90028 assessed as inhibition of metabolic activity at 5 ug/ml after 48 hrs in presence of 40 ug/ml fluconazol by XTT assay relative to control; type: functional; details: values are per cent of control
Procedure, shortened: (§3)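 Checkerboard against strain ATCC 90028, inoculum per M27-A3: fluconazole 80-1.25 µg/mL on one axis, tetrazole 80-1.25 µg/mL on the other. Plates at 35°C for 48 h, then XTT metabolic reduction read at 475 nm (660 nm reference). Activity is the drop in mean absorbance against untreated growth control. FICs and their summed FIC index are taken at 50% reduction in metabolic activity.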

Candida albicans [13] = assay: Antifungal activity against Candida albicans ATCC 90028 assessed as inhibition of metabolic activity at 2.5 ug/ml after 48 hrs in presence of 40 ug/ml fluconazol by XTT assay relative to control; type: functional; details: values are per cent of control
Procedure, shortened: (§4)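 C. albicans ATCC 90028 in checkerboard: fluconazole serial dilutions (80-1.25 µg/mL) crossed with tetrazole (80-1.25 µg/mL final), M27-A3 inoculum in RPMI 1640, 35°C for 48 h. Metabolic activity measured by XTT reduction, read at 475 nm (660 nm reference). Activity expressed relative to untreated growth control absorbance.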

Candida albicans [14] = assay: Antifungal activity against Candida albicans ATCC 90028 assessed as inhibition of metabolic activity at 2.5 ug/ml after 48 hrs in presence of 1.25 ug/ml fluconazol by XTT assay relative to control; type: functional; details: values are per cent of control; procedure, shortened: as §4
Candida albicans [15] = assay: Antifungal activity against Candida albicans ATCC 90028 assessed as inhibition of metabolic activity at 1.25 ug/ml after 48 hrs in presence of 80 ug/ml fluconazol by XTT assay relative to control; type: functional; details: values are per cent of control; procedure, shortened: as §3
Candida albicans [16] = assay: Antifungal activity against Candida albicans ATCC 90028 assessed as inhibition of metabolic activity at 1.25 ug/ml after 48 hrs in presence of 40 ug/ml fluconazol by XTT assay relative to control; type: functional; details: values are per cent of control; procedure, shortened: as §3
Candida albicans [17] = assay: Antifungal activity against Candida albicans ATCC 90028 assessed as FIC at 80 ug/ml in presence of fluconazol after 48 hrs by checkerboard-based XTT assay; type: functional; procedure, shortened: as §3
Candida albicans [18] = assay: Antifungal activity against Candida albicans ATCC 90028 assessed as metabolic activity at 80 ug/ml after 48 hrs in presence of 5 ug/ml fluconazol by XTT assay relative to control
Candida albicans [19] = assay: Antifungal activity against Candida albicans ATCC 90028 assessed as metabolic activity at 80 ug/ml after 48 hrs in presence of 20 ug/ml fluconazol by XTT assay relative to control
Candida albicans [20] = assay: Antifungal activity against Candida albicans ATCC 90028 assessed as metabolic activity at 40 ug/ml after 48 hrs in presence of 40 ug/ml fluconazol by XTT assay relative to control; details: ATCC 90028, 48 h

Structure (SMILES)	Activity (Candida albicans [1]) [%]	Activity (Candida albicans [2]) [%]	Activity (Candida albicans [3]) [log10CFU/ml]	growth inhibition (GI) (Candida albicans [4]) [%]	inhibition of growth at 40 µg/mL (Candida albicans [5]) [%]	growth inhibition (GI) (Candida albicans [6]) [%]	growth inhibition (GI) (Candida albicans [7]) [%]	inhibition of growth at 10 µg/mL (Candida albicans [8]) [%]	growth inhibition (GI) (Candida albicans [9]) [%]	growth inhibition (GI) (Candida albicans [10]) [%]	growth inhibition (GI) (Candida albicans [11]) [%]	residual activity (Candida albicans [12]) [%]	residual activity (Candida albicans [13]) [%]	residual activity (Candida albicans [14]) [%]	residual activity (Candida albicans [15]) [%]	residual activity (Candida albicans [16]) [%]	FIC (Candida albicans [17])	Metabolic activity (Candida albicans [18]) [%]	Metabolic activity (Candida albicans [19]) [%]	Metabolic activity at 40 µg/mL (Candida albicans [20]) [%]
ClCCCn1nnnc1-c1ccccc1Cl	98.4	99.38	0.18	100	99.4	99.73	99.29	99.7	99.49	99.49	98.74	86.34	97.62	0	62.42	81.57	>5	100	70.42	100
CCOC(=O)CCn1nnc(-c2ccccc2)n1	98.97	99.12	0.33	99.97	99.5	99.52	99.34	99.4	99.54	99.51	98.99	94.92	92.82	90.2	66.82	86.85	>5	100	73.11	100
Cc1ccc(-c2nnn(CCCN3CCOCC3)n2)cc1	98.99	99.56	0.56	98.77	99.5	99.32	98.78	99	99.19	99.54	99.86	100	100	100	100	100	>1.25	100	50.83	95.3
